EWS-Fli block = blocks EWS/Fli oncoprotein-driven transcription. inhibition, % at 12.6 µM. A673 NR0B1-luciferase reporter, viability-normalised. 350,000 tested, 0.67% active;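 active = mean inhibition of at least 50% after viability correction, with every replicate also passing that limit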;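 note: firefly luciferase signal divided by Alamar Blue viability fluorescence both relative to DMSO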
XiGFP reactiv = X-chromosome reactivation activator | XiGFP mouse fibroblasts, % GFP-positive cells imaging, 3 d; cells co-treated with 5-aza-dC sensitizer; scaled so ellipticine positive control = 100% | activation, % at 7.58 µM | 360,000 tested, 0.055% active | AID 743238;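 active = mean normalized replicate activation at least 10% and every replicate at or above 10%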;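 note: 0% = median of on-plate neutral control wells and 100% = ellipticine 6 µM median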
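Material: SV40-immortalized XiGFP fibroblast cells, line 68-5-11 | Buffer or medium: DMEM containing 5-aza-dC | Dosing: One concentration, pinned | Times: 3 d treatment, 15 min room-temperature fixation | Controls: Ellipticine 6 µM positive control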
LGR2 antag = Drosophila LGR2 receptor signaling inhibition; HEK293 LGR2, CRE-luciferase, bursicon-stimulated, 4 h; inhibition, % at 9.99 µM; 380,000 tested, 0.35% active; AID 720647;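 active = drop in luminescence signal, shown as inhibition above about 50% in the replicate tests, limit read from the data, passing the limit was not always enough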;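 note: agonist challenge used bursicon conditioned medium at about half maximal strength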
TWEAK Fn14 block = blocks TWEAK-Fn14 interaction in a reporter cell assay; TWEAK-stimulated Fn14 reporter cells, luciferase luminescence, 8 h; inhibition, % at 10 µM; 360,000 tested, 2% active; in the data active = inhibition above about 50%
FN deposition inh = fibronectin deposition inhibition. AH1F fibroblasts, Alexa488-fibronectin deposition fluorescence, overnight. inhibition, % at 12.6 µM. 350,000 tested, 0.086% active. AID 743247;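 active = mean inhibition across replicates of 30% or more, regardless of how many single replicates reach that level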;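 note: positive control wells lacked labelled fibronectin entirely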
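Test system: AH1F fibroblast monolayer depositing Alexa488-labelled fibronectin into matrix. Input: 10000 cells per well. Technique: fluorescence, ex 485 nm, em 525 nm. Buffer or medium: DMEM plus 2% serum, read in PBS. Timing: 1 h cell adhesion before compound, then overnight fibronectin incubation. Compound: single dose, pinned. Read-out basis: inhibition from reduced deposited-fibronectin fluorescence.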
TROY signal inh = TROY signaling inhibition; AID 1347056; inhibition, % at 10 µM; 360,000 tested, 0.98% active; Q293 LMP1-TROYcd NF-kB luciferase reporter, 4 h;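 active = compounds whose plate-normalised and pattern-corrected inhibition of the luciferase reporter signal at the single screening dose is 50% or more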
Active calls of the source: *; ? = inconclusive; nt = no result given. An excerpt weighted towards active compounds, which were near 2.3% of everything screened.

SMILES	EWS-Fli block	XiGFP reactiv	LGR2 antag	TWEAK Fn14 block	FN deposition inh	TROY signal inh
COc1ccccc1S(=O)(=O)N[C@@H]1CC[C@H](CC(=O)NCc2cc(F)cc(F)c2)O[C@@H]1CO	-4	-1	-7	nt	nt	nt
c1ccc(Nc2ncnc3sc4c(c23)CCC4)cc1	nt	nt	nt	0	9	-3
NS(=O)(=O)c1cccc(NC(=O)CSc2nc3nc(-c4cccs4)cc(C(F)(F)F)c3c(=O)[nH]2)c1	-8	0	2	9	-4	8
CCc1ccc(-c2nc(-c3ccncc3)no2)cc1	nt	nt	nt	76*	nt	34
Cn1cc(S(=O)(=O)Nc2ccc3c(c2)OCCO3)cn1	11	0	13	70*	-3	62*
Nc1[nH]n(-c2ccccc2)c(=O)c1N=Nc1ccc2c(c1)OCCO2	21	0	36	68*	nt	51*
COc1ccc2c3c(n(C)c2c1)[C@H](CO)N(C(=O)Cc1ccccc1)CC31CN(C(C)=O)C1	6	0	0	nt	nt	nt
CCC1CSC(Nc2ccc(C(=O)/C=C/c3cccc(C)c3)cc2)=N1 (stereo unspecified)	-10	0	nt	52*	-12	-11
N/C(=N\OC(=O)/C=C/c1ccccc1Cl)c1ccccn1	42	0	73*	75*	-11	68*
Cc1cc(C(=O)CN2C(=O)NC(C)(c3ccccc3)C2=O)c(C)n1CC1CCCO1 (stereo unspecified)	nt	nt	nt	2	nt	0
CC(=O)N1CCN(c2ccc(NC(=O)c3ccc4c(c3)OCCO4)cc2Cl)CC1	-67	0	-36	-14	-1	7
CCN1C(=O)c2cccc3cccc1c23	8	nt	-5	-10	nt	9
N#CC1=C(N)NC(SCc2ccc(Cl)cc2)=C(C#N)C12CCCCC2	nt	nt	-4	11	nt	0
Cc1c(CNCCCc2ccccc2)c(C(=O)O)c(C)n1Cc1ccccc1	-2	0	-46	39	-8	52*
COc1ccc2c(c1)CCCN2C(N)=O	5	nt	-1	58*	nt	4
O=C1Nc2ccccc2N(O)N1c1cc(-c2cccc(Cl)c2)no1	nt	nt	nt	8	-1	-27
CCOC(=O)c1c(NC(=O)CSc2nnc(-c3c[nH]c4ccccc34)n2C)sc2c1CCCC2	16	0	-1	56*	1	27
Cc1cccnc1C1=NOC(Cc2ccccc2)C(=O)N1Cc1ccc(F)cc1 (stereo unspecified)	-3	0	12	19	17	-61
COc1ccc2[nH]c3c(c2c1)CCNC3=O	-12	0	-13	61*	-11	25
O=C(NS(=O)(=O)c1ccc(Cl)cc1)c1ccccc1	10	0	-6	9	4	6
Cc1nc(-c2ccc(C(=O)Nc3cccc(F)c3)cc2)cs1	31	0	60*	92*	-5	56*
C[C@H]1CN([C@@H](C)CO)C(=O)c2cc(NC(=O)Nc3ccc(F)cc3)ccc2O[C@H]1CN(C)S(=O)(=O)c1ccc(F)cc1	0	0	-5	nt	nt	nt
CCCN1C[C@@H](C)[C@@H](OC)CN(C)C(=O)c2ccc(NC(=O)Nc3cccc(OC)c3)cc2OC[C@@H]1C	1	0	3	nt	-16	nt
C#Cc1ccc([C@@H]2C=C(C(=O)N3CCCCCCC3)O[C@H](OCCCCO)C2)cc1	-17	nt	nt	nt	nt	nt
COCC(=O)N1CCC(Oc2ccc(C(=O)NCCc3ncccc3C)cc2)CC1	5	0	-9	3	9	24
SMILES	EWS-Fli block	XiGFP reactiv	LGR2 antag	TWEAK Fn14 block	FN deposition inh	TROY signal inh
c1ccc(-c2ccc(-c3nc(-c4ccncc4)no3)cc2)cc1	nt	nt	nt	65*	3	30
CC(=O)c1c(OCC(=O)O)ccc2c(C)cc(=O)oc12	nt	nt	-13	6	-8	-9
COc1ccc(NC(=O)N[C@H]2CC[C@@H](CCNC(=O)c3cc(Cl)cc(Cl)c3)O[C@@H]2CO)cc1	18	1	21	nt	nt	nt
CCOc1ccc(-c2nnc(-c3ccccc3)o2)cc1	nt	nt	nt	81*	nt	34
COc1c(Br)cc([N+](=O)[O-])c(OC)c1C(=O)NC(=O)Nc1cc(Cl)cc(Cl)c1	40	0	nt	13	-2	52*
COc1cccc(OCCN2CCN(c3ncnc4c3cnn4-c3ccccc3)CC2)c1	nt	nt	nt	57*	nt	31
CC(C)CC#Cc1cnc2c(c1)C(=O)N([C@H](C)CO)C[C@H](C)[C@H](CN(C)C(=O)Cc1ccncc1)O2	-8	-1	-4	nt	nt	nt
Cc1ccc(-c2cc(-c3ccccc3)no2)c(O)c1	nt	0	?	76*	-6	53*
CC(=O)N1N=C(c2ccc(NS(=O)(=O)c3ccccc3)cc2)CC1c1ccco1 (stereo unspecified)	54*	1	17	23	7	-29
CCN(C[C@H]1N[C@@](Cc2ccccc2)(C(=O)OC)[C@H]2C(=O)N(Cc3ccccc3)C(=O)[C@@H]12)C(=O)Nc1ccc(C(F)(F)F)cc1	-2	0	18	84*	nt	50*
C[C@H]1CN([C@@H](C)CO)C(=O)c2cc(Br)cnc2O[C@@H]1CN(C)C(=O)c1ccc(F)cc1	-15	0	1	nt	0	nt
CN(C)CCCN(C(=O)CCSc1ccccc1)c1nc2cc3c(cc2s1)OCO3	1	0	1	31	-11	-45
COc1ccc(C(C)=O)cc1CSc1nnc(Nc2ccccc2)s1	nt	0	12	70*	4	40
COc1ccc(S(=O)(=O)N2CCC(NC(=O)C3CCCCC3)CC2)cc1	6	0	-11	80*	4	-14
CCCc1nnc(NC(=O)c2nc(S(=O)(=O)Cc3cccc(C)c3)ncc2Cl)s1	nt	1	-10	93*	24	57*
CCc1cc2c(=O)c(-c3ccc4c(c3)OCO4)coc2c(CN(C)C)c1O	15	0	4	-12	3	36
O=C(NCC[C@@H]1CC[C@H](NC(=O)c2cnccn2)[C@H](CO)O1)Nc1ccc(F)cc1	-4	0	-6	nt	-5	nt
C/C(=N\NC(=O)c1cccc2ccccc12)c1ccccn1	-32	0	9	101*	0	21
C[C@@H]1CN([C@@H](C)CO)C(=O)c2cc(NS(=O)(=O)c3ccc(F)cc3)ccc2O[C@@H]1CN(C)C(=O)Nc1ccc(F)cc1	-2	0	12	nt	nt	nt
